In ChEMBL document CHEMBL1142436, “Design and synthesis of 4-substituted indolo[3,2-e][1,2,3]triazolo[1,5-a]pyrimidine derivatives with antitumor activity” (2008):

Tests used:
Type in all cases: functional
UACC-62 = assay: Growth inhibition of human UACC62 cells after 48 hrs; conditions: UACC-62, 48 h
Outline: (§1)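 NCI 60-line screen: cells in RPMI 1640 with 5% FBS and 2 mM L-glutamine, plated at 5000–40000 cells/well, grown 24 h (37 °C, 5% CO₂), then exposed to five 10-fold or ½-log dilutions (DMSO stock) for 48 h. Fixed with TCA (final 10% for adherent cells, 16% for suspension cells), then SRB stained with absorbance at 515 nm. GI50 from percentage growth relative to time-zero and control wells.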

SK-MEL-2 = assay: Growth inhibition of human SK-MEL2 cells after 48 hrs; conditions: SK-MEL-2, 48 h
Outline: (§2)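 NCI ~60-line screen. Cells were grown in RPMI 1640 with 5% FBS and 2 mM L-glutamine and plated at 5000–40000 cells/well. After a 24 h preincubation, five drug concentrations from DMSO stocks were added for 48 h at 37 °C. Cells were TCA-fixed, stained with SRB and read at 515 nm. GI50 was taken from time-zero and control absorbances and reported as pGI50.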

HL-60 = assay: Growth inhibition of human HL60 cells after 48 hrs; conditions: HL-60, 48 h; outline: as §2
LOX IMVI = assay: Growth inhibition of human LOXIMVI cells after 48 hrs; outline: as §2
TK-10 = assay: Growth inhibition of human TK10 cells after 48 hrs; conditions: TK-10, 48 h; outline: as §1
UACC-257 = assay: Growth inhibition of human UACC257 cells after 48 hrs; conditions: UACC-257, 48 h; outline: as §1
UO-31 = assay: Growth inhibition of human UO31 cells after 48 hrs; conditions: UO-31, 48 h; outline: as §1
NCI-H226 = assay: Growth inhibition of human NCI-H226 cells after 48 hrs; conditions: NCI-H226, 48 h; outline: as §2
PC-3 = assay: Growth inhibition of human PC3 cells after 48 hrs; conditions: PC-3, 48 h; outline: as §2
NCI/ADR-RES = assay: Growth inhibition of human NCI/ADR-RES cells after 48 hrs; outline: as §2
MDA-MB-231 = assay: Growth inhibition of human MDA-MB-231 cells after 48 hrs; conditions: MDA-MB-231, 48 h; outline: as §2
HCT-15 = assay: Growth inhibition of human HCT15 cells after 48 hrs; conditions: HCT-15, 48 h; outline: as §2
K562 = assay: Growth inhibition of human K562 cells after 48 hrs; conditions: K562, 48 h; outline: as §2
786-0 = assay: Growth inhibition of human 786-0 cells after 48 hrs; conditions: 786-0, 48 h; outline: as §2
SN12C = assay: Growth inhibition of human SN12C cells after 48 hrs; outline: as §1
A549 = assay: Growth inhibition of human A549 cells after 48 hrs; conditions: A549, 48 h; outline: as §2
HT-29 = assay: Growth inhibition of human HT29 cells after 48 hrs; conditions: HT-29, 48 h; outline: as §2
CAKI-1 = assay: Growth inhibition of human CAKI1 cells after 48 hrs; conditions: CAKI-1, 48 h; outline: as §2
SK-OV-3 = assay: Growth inhibition of human SKOV3 cells after 48 hrs; conditions: SK-OV-3, 48 h; outline: as §1
HOP-92 = assay: Growth inhibition of human HOP92 cells after 48 hrs; conditions: HOP-92, 48 h; outline: as §2
SF-295 = assay: Growth inhibition of human SF295 cells after 48 hrs; conditions: SF-295, 48 h; outline: as §2
OVCAR-5 = assay: Growth inhibition of human OVCAR5 cells after 48 hrs; conditions: OVCAR-5, 48 h; outline: as §2

**Q.** How did the GI50 (UACC-62) turn out when `CCCCN(CCCC)CCCn1c(=O)c2c3ccccc3n(C)c2n2nnc(-c3ccccc3)c12` was run?
**A.** 22.4 µM

**Q.** And the TGI (UACC-62; read-out: pTGI (converted))?
**A.** 85.1 µM

**Q.** And the GI50 (SK-MEL-2)?
**A.** > 100 µM

**Q.** What about the TGI (SK-MEL-2; read-out: pTGI (converted)) of the same compound?
**A.** > 100 µM

**Q.** What about the GI50 (HL-60) of the same compound?
**A.** 2.57 µM

**Q.** What about the TGI (HL-60; read-out: pTGI (converted)) of the same compound?
**A.** 41.7 µM

**Q.** What about the GI50 (LOX IMVI) of the same compound?
**A.** 28.2 µM

**Q.** And the TGI (LOX IMVI; read-out: pTGI (converted))?
**A.** > 100 µM

**Q.** What about the GI50 (TK-10) of the same compound?
**A.** 1.91 µM

**Q.** What about the TGI (TK-10; read-out: pTGI (converted)) of the same compound?
**A.** 22.4 µM

**Q.** What about the GI50 (UACC-257) of the same compound?
**A.** 28.8 µM

**Q.** And the TGI (UACC-257; read-out: pTGI (converted))?
**A.** 83.2 µM

**Q.** And the GI50 (UO-31)?
**A.** 6.03 µM

**Q.** What about the TGI (UO-31; read-out: pTGI (converted)) of the same compound?
**A.** 46.8 µM

**Q.** What about the GI50 (NCI-H226) of the same compound?
**A.** 57.5 µM

**Q.** And the TGI (NCI-H226; read-out: pTGI)?
**A.** > 100 µM

**Q.** What about the GI50 (PC-3) of the same compound?
**A.** 18.2 µM

**Q.** What about the TGI (PC-3; read-out: pTGI (converted)) of the same compound?
**A.** 47.9 µM

**Q.** What about the GI50 (NCI/ADR-RES) of the same compound?
**A.** 14.1 µM

**Q.** And the TGI (NCI/ADR-RES; read-out: pTGI (converted))?
**A.** 67.6 µM

**Q.** And the GI50 (MDA-MB-231)?
**A.** 36.3 µM

**Q.** And the TGI (MDA-MB-231; read-out: pTGI (converted))?
**A.** > 100 µM

**Q.** And the GI50 (HCT-15)?
**A.** 20.9 µM

**Q.** What about the TGI (HCT-15; read-out: pTGI) of the same compound?
**A.** > 100 µM

**Q.** What about the GI50 (K562) of the same compound?
**A.** 13.8 µM

**Q.** And the TGI (K562; read-out: pTGI (converted))?
**A.** > 100 µM

**Q.** And the GI50 (786-0)?
**A.** 38.9 µM

**Q.** What about the TGI (786-0; read-out: pTGI (converted)) of the same compound?
**A.** > 100 µM

**Q.** And the GI50 (SN12C)?
**A.** 19.5 µM

**Q.** And the TGI (SN12C; read-out: pTGI (converted))?
**A.** 95.5 µM

**Q.** And the GI50 (A549)?
**A.** 43.7 µM

**Q.** And the TGI (A549; read-out: pTGI (converted))?
**A.** > 100 µM

**Q.** And the GI50 (HT-29)?
**A.** 7.76 µM

**Q.** And the TGI (HT-29; read-out: pTGI (converted))?
**A.** 36.3 µM

**Q.** And the GI50 (CAKI-1)?
**A.** 50.1 µM

**Q.** And the TGI (CAKI-1; read-out: pTGI (converted))?
**A.** > 100 µM

**Q.** What about the GI50 (SK-OV-3) of the same compound?
**A.** 30.2 µM

**Q.** And the TGI (SK-OV-3; read-out: pTGI (converted))?
**A.** 30.2 µM

**Q.** What about the GI50 (HOP-92) of the same compound?
**A.** 18.6 µM

**Q.** And the TGI (HOP-92; read-out: pTGI (converted))?
**A.** 44.7 µM

**Q.** And the GI50 (SF-295)?
**A.** 31.6 µM

**Q.** And the TGI (SF-295; read-out: pTGI (converted))?
**A.** > 100 µM

**Q.** And the GI50 (OVCAR-5)?
**A.** 22.4 µM

**Q.** And the TGI (OVCAR-5; read-out: pTGI (converted))?
**A.** > 100 µM
